# Most compounds without a hit are left out; they make up all but 3.5% or so of the library.
# FN deposit inh – fibronectin deposition inhibition | AH1F fibroblasts, Alexa488-fibronectin deposition fluorescence, overnight | inhibition, % at 12.6 µM | 350,000 compounds, 0.086% hits;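 active = mean inhibition across replicates of 30% or more, regardless of how many single replicates reach that level; inconclusive = mean under 30% yet at least half of replicates reach 30%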;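 also: positive control wells lacked labelled fibronectin entirely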
#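 Test system: AH1F fibroblast monolayer depositing Alexa488-labelled fibronectin into matrix. Input: 10000 cells per well. Technique: fluorescence, ex 485 nm, em 525 nm. Buffer or medium: DMEM plus 2% serum, read in PBS. Timing: 1 h cell adhesion before compound, then overnight fibronectin incubation. Compound: single dose, pinned. Read-out basis: inhibition from reduced deposited-fibronectin fluorescence.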
# Ecoli rRNA inh – inhibitors of bacterial rRNA selective over humanized ribosomes. E. coli WT GFP vs humanized-ribosome RFP mutants, fluorescence, 24 h; active compounds read low; DMSO median 0, no signal -100. GFP signal change (wild-type ribosome), % (no concentration beside the values). 350,000 compounds, 1.6% hits. AID 720706;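 active = significant combined selectivity score with lowered wild-type GFP, culture density cut under 30%, mutant RFP and density less affected; inactive = any of these conditions unmet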
# PGC1a acetyl inh – lowers PGC1a acetylation signal in U2OS cells; 350,000 compounds, 0.17% hits; inhibition, % at 15.6 µM; AlphaScreen anti-acetyl-lysine; with virally co-expressed GCN5 acetyltransferase; AID 651687;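 active = every replicate shows inhibition of at least 40%; inconclusive = mean inhibition at least 40% but some replicate below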;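 also: 0% = neutral control wells and 100% = positive control wells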
# Env fusion inh – blocks HIV Env-driven cell-cell fusion | HeLa-JRFL Env/CEM21 cell fusion, luciferase | inhibition, % at 12.3 µM | 360,000 compounds, 1.1% hits | AID 651610;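 active = mean replicate inhibition score of at least 50 and every replicate individually at or above 50; inconclusive = only one of the two criteria met; inactive = mean below 50 and not all replicates reaching 50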;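 also: 0% = plate neutral controls and 100% = maraviroc near 300 nM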
# PglD DTNB – blocks C. jejuni PglD acetyltransferase activity; purified PglD enzyme, DTNB colorimetric CoA detection; inhibition, % at 12.5 µM; 360,000 compounds, 0.098% hits; AID 602405; in the data active = inhibition above about 16%, passing the limit was not always enough; inconclusive = no clear call, values can overlap the other calls
# DENV2 CPE rescue – protects cells from dengue virus 2 cytopathic effect; DENV2-infected cells, cytopathic effect rescue, plate reader; CPE inhibition, % at 9.99 µM; 350,000 compounds, 1.7% hits; in the data active = CPE inhibition above about 20%, passing the limit was not always enough; inconclusive = no clear call, values can overlap the other calls; tested in BHK-21 cells;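 also: 0% = median of neutral control wells and 100% = median of positive control wells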
# Active calls of the source: *; ? = inconclusive; / = no result given; ! = a repeat was not active; [ ] = remark or other dose.
SMILES,FN deposit inh,Ecoli rRNA inh,PGC1a acetyl inh,Env fusion inh,PglD DTNB,DENV2 CPE rescue
C[C@]12CCC(=O)C=C1CCC1C2CC[C@@]2(C)C1CCC21OCCO1 (stereo partly drawn),0.0,-54.2,-5.5,-53.6,-4.4,-6.1
CCOC(=O)c1cnc2ccc(C(=O)OC)cc2c1NCCN1CCOCC1,/,-27.0*,/,/,/,5.6
CNc1nc(N/N=C/c2ccc([N+](=O)[O-])cc2)nc(Nc2ccccc2)n1,-4.4,-39.8*,/,-7.7,/,6.1
COC(=O)CN(C(=S)Nc1ccc(F)cc1)C1CC(=O)N(c2ccc(OC)cc2)C1=O (stereo not drawn),/,/,-6.6,71.2*,-3.8,/
COc1ccc(C(=O)NC(=S)Nc2ccc(CN3CCOCC3)cc2)cc1Br,0.4,-21.5*,10.1,-13.5,5.3,-3.7
O=C(NC1CCCCC1)[C@H]1[C@H](CO)[C@H]2Cn3c(cccc3=O)[C@@H]1N2Cc1cccnc1,-11.1,-0.1,/,/,-1.2,10.0
CCOc1ccc(NC(=O)c2nn(C)cc2Br)cc1,/,/,-17.5,-41.0,-3.4,/
Cc1ccc(S(=O)(=O)N(C)C[C@@H]2OCCCC[C@@H](C)Oc3ccc(NC(=O)Nc4ccc(C(F)(F)F)cc4)cc3C(=O)N([C@H](C)CO)C[C@H]2C)cc1,-11.2,0.8,3.3,56.6*[16.7 µM],0.9,9.7
CN1c2ccc(-c3ccccc3)cc2[C@H]2[C@H](CCN2C(=O)Nc2ccccc2F)[C@H]1CO,-19.3,-19.2,2.7,/,0.9,8.3
COc1ccccc1C(=O)N1C[C@H]2[C@@H](c3ccccc31)[C@@H](CO)N2C(=O)Nc1ccccc1,/,-8.8,-11.3,/,-1.4,-6.0
CCN(CC)CCOC(=O)c1ccc(NC(=O)CCCN2C(=O)/C(=C\c3cccs3)SC2=S)cc1,6.3,-26.6*,2.3,19.9,-5.1,11.0
O=C(NCC1CCCCC1)[C@H]1[C@H](CO)[C@H]2Cn3c(ccc(-c4cccnc4)c3=O)[C@@H]1N2,/,1.4,-12.2,/,/,-6.3
CCOc1ccc(NC(=O)COn2nnc3ccc(S(=O)(=O)N4CCOCC4)cc32)cc1,-1.2,-29.4*,13.8,11.0,/,-2.8
C[C@H](CO)N1C[C@H](C)[C@H](CN(C)C(=O)Nc2ccc(F)cc2)OCc2ccccc2-c2c(n(C)c3ccccc23)C1=O,-5.6,4.1,-13.8,90.4*![16.7 µM],-2.7,73.4*!
COc1ccc(-c2noc(-c3cccs3)n2)cc1OC,-14.2,12.1,9.9,-69.6,/,7.8
COc1ccc(CN(C)C[C@H]2OCCCC[C@@H](C)Oc3ccc(NC(=O)c4ccccc4)cc3C(=O)N([C@@H](C)CO)C[C@H]2C)cc1,/,0.4,-1.9,-44.8[16.7 µM],0.9,?
CN(C)c1ccc(CNS(=O)(=O)c2ccc3c(c2)C(C)(C)C(=O)N3C)cc1,3.5,2.5,-4.3,1.7,-1.4,48.5*
O=C([C@H]1[C@H](CO)[C@H]2Cn3c(cccc3=O)[C@H]2N1CC1CCCC1)N1CCCCC1,/,1.2,/,/,1.3,3.8
C=CCOc1ccc(/C=C/C(=O)OCC(=O)NCC2CCCCC2)cc1,7.0,3.2,/,-230.2,-3.5,-7.0
C/C(=N\NC(=S)NC1CCCCC1)c1cccs1,-4.8,-25.6*,6.1,1.2,9.3,16.1
C(=N\Nc1nc2ccccc2[nH]1)/c1cccc2cccnc12,5.7,-53.3*,-30.4,-139.7,1.6,-10.4
O=C(CCCc1ccccc1)c1ccc2c(c1)OCCO2,/,-30.0*,-8.7,/,0.2,0.1
C[C@H](CO)N1C[C@H](C)[C@@H](CN(C)C(=O)Nc2ccc(C(F)(F)F)cc2)OCCCC[C@H](C)Oc2ccc(NC(=O)NC3CCCCC3)cc2C1=O,-0.7,/,3.2,46.2[16.7 µM],2.5,-8.1
Cc1cc(=O)n2[nH]cc(-c3ccccc3)c2n1,-0.2,-7.3,1.4,-23.0,-156.9,-2.4
C[C@@H]1CN([C@@H](C)CO)C(=O)Cc2cc(NC(=O)CCCCCC(=O)Nc3ccccc3N)ccc2O[C@H]1CN(C)Cc1ccc(-c2ccccc2)cc1,/,/,10.3,11.6[16.7 µM],-2.9,25.0*
SMILES,FN deposit inh,Ecoli rRNA inh,PGC1a acetyl inh,Env fusion inh,PglD DTNB,DENV2 CPE rescue
CC(=O)C[C@@H]1OC[C@H](Cc2ccccc2)N1S(=O)(=O)c1ccc(C)cc1,1.8,-28.0*,/,9.4,/,-9.7
O=S1(=O)CC(N2CCN(Cc3ccccc3F)CC2)CN1Cc1cn(Cc2ccc(F)cc2)nn1 (stereo not drawn),4.2,-1.3,/,-19.6,/,4.7
CC(C)(C)NCC(O)COc1ccccc1C1CCCC1 (stereo not drawn),-1.6,/,-11.9,-29.4,-0.4,-3.5
Cc1cnc(C)c(Nc2nc(C(N)Cc3ccc(C(F)(F)F)cc3)cs2)n1 (stereo not drawn),-7.8,-57.2,-3.7,106.4*,3.5,1.4
COc1ccc(NC(=O)N(C)C[C@@H]2Oc3c(NS(=O)(=O)c4ccc(C)cc4)cccc3C(=O)N([C@H](C)CO)C[C@@H]2C)cc1,/,-3.2,-2.3,-41.5[16.7 µM],4.1,-4.8
Cc1noc(C)c1S(=O)(=O)N(C)C[C@@H]1Oc2ccc(NC(=O)Nc3ccc(F)cc3)cc2CC(=O)N([C@H](C)CO)C[C@H]1C,/,-6.7,4.0,-5.4[16.7 µM],0.5,0.0
Cc1noc(C)c1NC(=O)Nc1ccc2c(c1)C(=O)N([C@H](C)CO)C[C@H](C)[C@H](CN(C)C(=O)Nc1cccc3ccccc13)OCCCC[C@@H](C)O2,2.4,6.6,3.3,1.3[16.7 µM],-3.9,-12.7
Cc1cc(C)cc(C(=O)Oc2coc(CSc3nnc(NC(=O)C4CC4)s3)cc2=O)c1,3.1,/,/,-7.6,/,/
NC(Cc1ccccc1)c1csc(NC(=O)Nc2ccccc2Oc2ccccc2)n1 (stereo not drawn),6.6,-30.4,-71.2,60.2*,5.8,1.2
COCC#Cc1ccc([C@H]2[C@H](CO)N3C(=O)CN(C(=O)C4CCC4)C[C@@H]23)cc1,2.1,4.3,-3.5,/,/,5.8
O=C(CN(Cc1ccccc1)S(=O)(=O)c1ccccc1)N/N=C/c1ccccc1[N+](=O)[O-],/,-18.9*,-10.6,/,-3.9,-1.9
CN(C)S(=O)(=O)c1ccc(-c2ccccc2)cc1,/,/,/,/,3.2,/
CN(C)/C=N/c1ncc(C(=O)c2ccccc2)s1,-1.2,/,-4.4,-133.8,-1.8,/
CCC(=O)N1CC2(CCN(C(=O)Nc3ccc(F)cc3)CC2)c2c([nH]c3cc(OC)ccc23)[C@H]1CO,/,-5.9,4.6,/,/,-3.9
O=C(O)c1c(-n2cccc2)sc2c1CCCC2,-7.3,-44.0*,/,13.1,/,-2.4

# Source: PubChem (Broad Institute)
